Experimental data reported in ChEMBL document CHEMBL4038284, “Synthesis of novel quinoline-based 4,5-dihydro-1H-pyrazoles as potential anticancer, antifungal, antibacterial and antiprotozoal agents” (Eur J Med Chem, 2017).
≈ marks a conversion by molar mass, not a printed value. Calls of active or inactive are those of the source. The calls are words filed in the database; no cut-off is given here.

Assays:
HCT-15 = assay: Growth inhibition of human HCT15 cells at 10 uM incubated for 48 hrs by sulforhodamine B assay; format: functional, cell-based
Summary of the method: (§1)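 NCI 60-cell-line screen at a single 10 µM dose. Cells in RPMI-1640 with 5% FBS and 2 mM L-glutamine, pre-incubated 24 h, then treated for 48 h at 37 °C. TCA fixation, sulforhodamine B staining, absorbance at 515 nm. Percentage growth calculated against time-zero and untreated controls.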

MDA-MB-231 = assay: Growth inhibition of human MDA-MB-231 cells at 10 uM incubated for 48 hrs by sulforhodamine B assay; format: functional, cell-based
Summary of the method: (§2)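 NCI 60-line panel, single 10 μM dose. Cells were grown in RPMI-1640 with 5% FBS and 2 mM L-glutamine and pre-incubated 24 h before compound addition (DMSO stock). Exposure was 48 h at 37 °C, 5% CO2. Cells were fixed with cold TCA (10% final), stained with 0.4% SRB, bound dye dissolved in 10 mM Tris base, A515 read. Growth was taken relative to time-zero and untreated control plates.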

SK-MEL-5 = assay: Growth inhibition of human SK-MEL-5 cells at 10 uM incubated for 48 hrs by sulforhodamine B assay; format: functional, cell-based
Summary of the method: (§3)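 NCI-60 single-dose screen at 10 µM for 48 h. Cells were grown in RPMI-1640 with 5% FBS and 2 mM L-glutamine and preincubated 24 h before compound. Time-zero plates were TCA-fixed at compound addition. After exposure, cells were TCA-fixed, stained with SRB and read at 515 nm. Percentage growth was calculated against time-zero and untreated-control absorbances.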

BT-549 = assay: Growth inhibition of human BT549 cells at 10 uM incubated for 48 hrs by sulforhodamine B assay; format: functional, cell-based; summary of the method: as §1
786-0 = assay: Growth inhibition of human 786-0 cells at 10 uM incubated for 48 hrs by sulforhodamine B assay; format: functional, cell-based; summary of the method: as §1
SK-OV-3 = assay: Growth inhibition of human SKOV3 cells at 10 uM incubated for 48 hrs by sulforhodamine B assay; format: functional, cell-based; summary of the method: as §3
MOLT-4 = assay: Growth inhibition of human MOLT4 cells at 10 uM incubated for 48 hrs by sulforhodamine B assay; format: functional, cell-based; summary of the method: as §2
EKVX = assay: Growth inhibition of human EKVX cells at 10 uM incubated for 48 hrs by sulforhodamine B assay; format: functional, cell-based; summary of the method: as §1
NCI-H322M = assay: Growth inhibition of human NCI-H322M cells at 10 uM incubated for 48 hrs by sulforhodamine B assay; format: functional, cell-based; summary of the method: as §2
Staphylococcus aureus = assay: Antibacterial activity against methicillin-resistant Staphylococcus aureus ATCC 43300 after 24 hrs by resazurin dye based microdilution assay; format: functional; settings: ATCC 43300, 24 h
Summary of the method: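 Broth microdilution in Mueller Hinton broth, inoculum 5 × 10^5 – 8 × 10^5. Compound stocks diluted in MHB with 5% DMSO and 0.1% Tween 80. Incubation 24 h at 35-37 °C. MIC is the lowest concentration with visible growth inhibition and/or by resazurin (1 mg/mL) read-out. Gentamicin as control. Run in duplicate, replicated at least three times.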

NCI-H23 = assay: Growth inhibition of human NCI-H23 cells at 10 uM incubated for 48 hrs by sulforhodamine B assay; format: functional, cell-based; summary of the method: as §2
T47D = assay: Growth inhibition of human T47D cells at 10 uM incubated for 48 hrs by sulforhodamine B assay; format: functional, cell-based; summary of the method: as §3
U-251 = assay: Growth inhibition of human U251 cells at 10 uM incubated for 48 hrs by sulforhodamine B assay; format: functional, cell-based; summary of the method: as §3
Cryptococcus neoformans [1] = assay: Growth inhibition of Cryptococcus neoformans ATCC 32264 at 250 ug/ml incubated for 48 hrs under dark condition by broth microdilution method relative to control; format: functional; settings: ATCC 32264, 48 h, read-out: GI
Summary of the method: (§4)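 CLSI M27-A3 broth microdilution in RPMI-1640, DMSO ≤1%. Inoculum 1-5 × 10^3 CFU/mL. Incubated 48 h at 30 °C, dark. % inhibition = 100 − (OD405 test − sterility control)/(OD405 growth control − sterility control), with growth and sterility control wells. Triplicate.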

DU-145 = assay: Growth inhibition of human DU145 cells at 10 uM incubated for 48 hrs by sulforhodamine B assay; format: functional, cell-based; summary of the method: as §1
Klebsiella pneumoniae = assay: Antibacterial activity against carbapenemase positive Klebsiella pneumoniae BAA 1705 after 24 hrs by resazurin dye based microdilution assay; format: functional; settings: BAA 1705, 24 h
Summary of the method: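 MIC taken as the lowest concentration giving visible inhibition and/or by resazurin (1 mg/mL). Gentamicin was the control. Run in duplicate, repeated at least three times.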

SF-268 = assay: Growth inhibition of human SF268 cells at 10 uM incubated for 48 hrs by sulforhodamine B assay; format: functional, cell-based; summary of the method: as §2
HOP-92 = assay: Growth inhibition of human HOP92 cells at 10 uM incubated for 48 hrs by sulforhodamine B assay; format: functional, cell-based; summary of the method: as §2
A549 = assay: Growth inhibition of human A549/ATCC cells at 10 uM incubated for 48 hrs by sulforhodamine B assay; format: functional, cell-based; summary of the method: as §1
SF-295 = assay: Growth inhibition of human SF295 cells at 10 uM incubated for 48 hrs by sulforhodamine B assay; format: functional, cell-based; summary of the method: as §2
OVCAR-8 = assay: Growth inhibition of human OVCAR8 cells at 10 uM incubated for 48 hrs by sulforhodamine B assay; format: functional, cell-based; summary of the method: as §2
Cryptococcus neoformans [2] = assay: Antifungal activity against Cryptococcus neoformans ATCC 32264 incubated for 48 hrs under dark condition by broth microdilution method; format: functional; settings: ATCC 32264, 48 h
Summary of the method: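 CLSI M27-A3 broth microdilution in RPMI-1640, DMSO ≤1%, compounds at 250-0.98 µg/mL final. Inoculum 1-5 × 10^3 CFU/mL. Incubated 48 h at 30 °C in a moist dark chamber, read at OD405. MIC80 and MIC50 taken from % inhibition dose-response curves (mean ± SEM, triplicate). Amphotericin B was the positive control.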

SNB-75 = assay: Growth inhibition of human SNB75 cells at 10 uM incubated for 48 hrs by sulforhodamine B assay; format: functional, cell-based; summary of the method: as §3
Candida albicans = assay: Growth inhibition of Candida albicans ATCC 10231 at 31.25 ug/ml incubated for 48 hrs under dark condition by broth microdilution method relative to control; format: functional; settings: ATCC 10231, 48 h, read-out: GI; summary of the method: as §4
NCI-H522 = assay: Growth inhibition of human NCI-H522 cells at 10 uM incubated for 48 hrs by sulforhodamine B assay; format: functional, cell-based; summary of the method: as §2
NCI/ADR-RES = assay: Growth inhibition of human NCI/ADR-RES cells at 10 uM incubated for 48 hrs by sulforhodamine B assay; format: functional, cell-based; summary of the method: as §2
A498 = assay: Growth inhibition of human A498 cells at 10 uM incubated for 48 hrs by sulforhodamine B assay; format: functional, cell-based; summary of the method: as §1
Cryptococcus neoformans [3] = assay: Growth inhibition of Cryptococcus neoformans ATCC 32264 at 31.25 ug/ml incubated for 48 hrs under dark condition by broth microdilution method relative to control; format: functional; settings: ATCC 32264, 48 h, read-out: GI; summary of the method: as §4
HOP-62 = assay: Growth inhibition of human HOP62 cells at 10 uM incubated for 48 hrs by sulforhodamine B assay; format: functional, cell-based; summary of the method: as §1
SK-MEL-2 = assay: Growth inhibition of human SK-MEL-2 cells at 10 uM incubated for 48 hrs by sulforhodamine B assay; format: functional, cell-based; summary of the method: as §3
CAKI-1 = assay: Growth inhibition of human Caki1 cells at 10 uM incubated for 48 hrs by sulforhodamine B assay; format: functional, cell-based; summary of the method: as §1

SMILES | growth inhibition (GI) (HCT-15) | growth inhibition (GI) (MDA-MB-231) | growth inhibition (GI) (SK-MEL-5) | growth inhibition (GI) (BT-549) | growth inhibition (GI) (786-0) | growth inhibition (GI) (SK-OV-3) | growth inhibition (GI) (MOLT-4) | growth inhibition (GI) (EKVX) | growth inhibition (GI) (NCI-H322M) | MIC (Staphylococcus aureus) | growth inhibition (GI) (NCI-H23) | growth inhibition (GI) (T47D) | growth inhibition (GI) (U-251) | inhibition of growth at 250 µg/mL (Cryptococcus neoformans [1]) | growth inhibition (GI) (DU-145) | MIC (Klebsiella pneumoniae) | MIC50 (Cryptococcus neoformans [2]) | MIC80 (Cryptococcus neoformans [2]) | inhibition of growth at 31.25 µg/mL (Candida albicans) | inhibition of growth at 31.25 µg/mL (Cryptococcus neoformans [3]) | other results
COc1cc(C(=O)/C=C/c2cccc(Nc3ccnc4cc(Cl)ccc34)c2)cc(OC)c1OC | Active | Active | Active | Active | Active | Active | Active | Active | Active | > 1000 µg/mL | Active | Active | Active | 7.12% | Active | > 1000 µg/mL | ≥ 250 µg/mL | ≥ 250 µg/mL | 6.92% | 3.63% | growth inhibition (GI) (SF-268): Active; growth inhibition (GI) (HOP-92): Active; growth inhibition (GI) (A549): Active; growth inhibition (GI) (SF-295): Active; growth inhibition (GI) (OVCAR-8): Active; growth inhibition (GI) (SNB-75): Active; growth inhibition (GI) (NCI-H522): Active; growth inhibition (GI) (NCI/ADR-RES): Active; growth inhibition (GI) (A498): Active; growth inhibition (GI) (HOP-62): Active
Clc1ccc(C2=NN(c3ccccc3)C(c3cccc(Nc4ccnc5cc(Cl)ccc45)c3)C2)cc1 (centres undefined) | inactive | inactive | inactive | inactive | inactive | inactive | inactive | inactive | inactive | > 1000 µg/mL | inactive | inactive | inactive | 19.8% | inactive | > 1000 µg/mL | ≥ 250 µg/mL | ≥ 250 µg/mL | 4.92% | 0% | growth inhibition (GI) (SK-MEL-2): inactive; growth inhibition (GI) (CAKI-1): inactive; growth inhibition (GI) (SF-268): inactive; growth inhibition (GI) (HOP-92): inactive; growth inhibition (GI) (A549): inactive; growth inhibition (GI) (SF-295): inactive; growth inhibition (GI) (OVCAR-8): inactive; growth inhibition (GI) (SNB-75): inactive; growth inhibition (GI) (NCI-H522): inactive; growth inhibition (GI) (NCI/ADR-RES): inactive; growth inhibition (GI) (A498): inactive; growth inhibition (GI) (HOP-62): inactive
COc1ccc(C2=NN(C=O)C(c3cccc(Nc4ccnc5cc(Cl)ccc45)c3)C2)cc1 (centres undefined) | Active | Active | Active | Active | Active | Active | Active | Active | Active | > 1000 µg/mL | Active | Active | Active | 55.4% | Active | > 1000 µg/mL | 125 µg/mL (≈ 274 µM) | ≥ 250 µg/mL | 14.7% | 29.1% | growth inhibition (GI) (SF-268): Active; growth inhibition (GI) (HOP-92): Active; growth inhibition (GI) (A549): Active; growth inhibition (GI) (SF-295): Active; growth inhibition (GI) (OVCAR-8): Active; growth inhibition (GI) (SNB-75): Active; growth inhibition (GI) (NCI-H522): Active; growth inhibition (GI) (NCI/ADR-RES): Active; growth inhibition (GI) (A498): Active; growth inhibition (GI) (HOP-62): Active
O=CN1N=C(c2ccc(Cl)cc2)CC1c1cccc(Nc2ccnc3cc(Cl)ccc23)c1 (centres undefined) | Active | Active | Active | Active | Active | Active | Active | Active | Active | > 1000 µg/mL | Active | Active | Active | 79.9% | Active | > 1000 µg/mL | 31.2 µg/mL (≈ 67.7 µM) | ≥ 250 µg/mL | 24.5% | 55.7% | growth inhibition (GI) (SF-268): Active; growth inhibition (GI) (HOP-92): Active; growth inhibition (GI) (A549): Active; growth inhibition (GI) (SF-295): Active; growth inhibition (GI) (OVCAR-8): Active; growth inhibition (GI) (SNB-75): Active; growth inhibition (GI) (NCI-H522): Active; growth inhibition (GI) (NCI/ADR-RES): Active; growth inhibition (GI) (A498): Active; growth inhibition (GI) (HOP-62): Active
O=Cc1cccc(Nc2ccnc3cc(Cl)ccc23)c1 | – | – | – | – | – | – | – | – | – | 500 µg/mL (≈ 1770 µM) | – | – | – | 100% | – | 250 µg/mL (≈ 884 µM) | 250 µg/mL (≈ 884 µM) | 250 µg/mL (≈ 884 µM) | 10.6% | 14.3% | –
COc1ccc(C(=O)/C=C/c2cccc(Nc3ccnc4cc(Cl)ccc34)c2)cc1 | Active | Active | Active | Active | Active | Active | Active | Active | Active | > 1000 µg/mL | Active | Active | Active | 46.1% | Active | > 1000 µg/mL | ≥ 250 µg/mL | ≥ 250 µg/mL | 26.9% | 7.31% | growth inhibition (GI) (SF-268): Active; growth inhibition (GI) (HOP-92): Active; growth inhibition (GI) (A549): Active; growth inhibition (GI) (SF-295): Active; growth inhibition (GI) (OVCAR-8): Active; growth inhibition (GI) (SNB-75): Active; growth inhibition (GI) (NCI-H522): Active; growth inhibition (GI) (NCI/ADR-RES): Active; growth inhibition (GI) (A498): Active; growth inhibition (GI) (HOP-62): Active
